Measurements from ChEMBL document CHEMBL1137258 (J Med Chem, 2006).

Experiments:
RKO [1] = assay: Cytotoxicity against cell cycle arrested RKOp27 cells after 72 hrs by alamar blue assay; type: functional, cell-based; settings: Homo sapiens
Outline: (§1)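 Human colon carcinoma RKOp27 line carrying ponasterone-A-inducible p27kip1. Induction gives G1-arrested cells, and uninduced cells stay proliferating. Viability was read as metabolic activity by Alamar Blue. IC50 values are the mean ± SD of two independent experiments, each with quadruplicate samples per concentration.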

RKO [2] = assay: Cytotoxicity against proliferating RKOp27 cells after 72 hrs by Alamar Blue assay; type: functional, cell-based; settings: Homo sapiens; outline: as §1
Tubulin (Bos taurus) = assay: Inhibition of [3H]colchicine binding to beta tubulin
Tubulin = Tubulin (Bos taurus, UniProt Q6B856+Q862L2+Q862F3); assay: Inhibition of MAP containing bovine brain tubulin polymerization; type: functional
RKO [3] = assay: Cytotoxicity against RKOp27 cells at 30 uM after 72 hrs by alamar blue assay; type: functional, cell-based; settings: Homo sapiens

SMILES | IC50 (RKO [1]) [µM] | IC50 (RKO [2]) [µM] | IC50 (Tubulin (Bos taurus)) [µM] | IC50 (Tubulin) [µM] | Activity (RKO [3])
Cc1nccn1-c1csc(Nc2cccc(Br)c2)n1 | > 100 | > 100 | – | – | –
Cc1nc2ccccc2n1-c1csc(Nc2ccc(Br)cc2)n1 | 60 | 0.09 | 1.25 | 1.2 | –
Cc1cn(-c2csc(Nc3cccc(Br)c3)n2)c(C)n1 | > 100 | > 100 | – | – | –
Cc1nc(C)c(-c2csc(Nc3ccc(Br)cc3)n2)s1 | 30 | 0.7 | 1 | – | –
Cc1nccn1-c1csc(Nc2ccccc2)n1 | > 100 | 32.5 | – | – | –
COc1ccc(Nc2nc(-n3c(C)nc4ccccc43)cs2)cc1 | 52.5 | 0.025 | 0.75 | 1.25 | –
COc1ccc(Nc2nc(-n3cnc4ccccc43)cs2)cc1 | > 100 | > 100 | – | – | –
Cc1cn(-c2csc(Nc3ccc(Br)cc3)n2)c(C)n1 | 45 | 0.4 | 4 | – | –
Brc1ccc(Nc2nc(-n3cnc4ccccc43)cs2)cc1 | > 100 | > 100 | 100 | – | –
Cc1nccn1-c1csc(Nc2ccc(S(N)(=O)=O)cc2)n1 | > 100 | 49 | – | – | –
c1ccc(Nc2nc(-n3cnc4ccccc43)cs2)cc1 | > 100 | > 100 | – | – | –
Cc1nccn1-c1csc(Nc2ccc(Br)cc2)n1 | > 100 | 30 | – | – | Not toxic
Cc1nc2ccccc2n1-c1csc(Nc2ccc(S(N)(=O)=O)cc2)n1 | 95 | 45 | – | – | –
COc1ccc(Nc2nc(-n3ccnc3)cs2)cc1 | > 100 | > 100 | – | – | –
Cc1nc2ccccc2n1-c1csc(Nc2cccc(Br)c2)n1 | 85 | 36 | – | – | –
COc1cccc(Nc2nc(-n3c(C)nc4ccccc43)cs2)c1 | 60 | 40 | – | – | –
COc1cc([C@@H]2c3cc4c(cc3[C@H](O)[C@H]3COC(=O)[C@H]23)OCO4)cc(OC)c1OC [PODOFILOX] | > 0.5 | 0.029 | – | – | –
Cc1nc2ccccc2n1-c1csc(Nc2ccccc2)n1 | 50 | 40 | – | – | –
COc1cc2c(c(OC)c1OC)-c1ccc(OC)c(=O)cc1[C@@H](NC(C)=O)CC2 [COLCHICINE] | > 5 | 0.016 | – | – | –
COc1ccc(Nc2nc(-n3cc(C)nc3C)cs2)cc1 | > 100 | 0.25 | 7.5 | – | –
c1ccc(Nc2nc(-n3ccnc3)cs2)cc1 | > 100 | > 100 | – | – | –
COc1cccc(Nc2nc(-n3ccnc3C)cs2)c1 | > 100 | 22.5 | – | – | –
Cc1ccc(Nc2nc(-n3ccnc3C)cs2)cc1 | > 100 | 0.45 | 0.75 | 3 | –
Cc1ccc(Nc2nc(-n3cc(C)nc3C)cs2)cc1 | > 100 | 0.2 | 6.25 | – | –
COc1cccc(Nc2nc(-n3cc(C)nc3C)cs2)c1 | 60 | 22.5 | – | – | –
COc1ccc(Nc2nc(-n3ccnc3C)cs2)cc1 | > 100 | 1.6 | 8 | – | –
